Active and inactive are the calls of the source.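 How the source made its calls: active means mean inhibition of serotonin release over both replicates above 50%; inactive means mean inhibition at or below 50%.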
System: Human washed platelets, SFLLRN-induced 14C-serotonin release
Experiment: inhibition of SFLLRN-induced dense granule secretion, late-stage follow-up, mechanism study for platelet granule secretion inhibitor project, cell-based, 14C-serotonin release, radioactive (AID 2656)
Conditions: at 10 µM; stronger effect = higher value
Method in brief: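 Material: washed platelets preloaded with 14C-serotonin / Input: 2x10^8 platelets/mL / Medium: HEPES-Tyrodes buffer for resuspended platelets / Reagent: SFLLRN peptide 5 µM plus imipramine 5 µM blocking reuptake / Dosing: single compound dose of 10 µM / Timing: compound pre-incubation 15 min, SFLLRN stimulation 15 min / Technique: beta scintillation counting of supernatant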

SMILES	inhibition
COc1cc2c(cc1OC)-c1cc(Nc3ccccc3C)nc(=O)n1CC2	94.8%
COC(=O)c1nn(-c2ccc3c(c2)CCN3C(C)=O)cc1O	12.8% (inactive)
O=C(Oc1ccc(Cl)cc1)c1ccc(COC(=O)c2cnccn2)cc1	0.5% (inactive)
CC(=O)Oc1ccc(-c2nc(-c3cccnc3)no2)cc1	-5.2% (inactive)
COC(=O)c1ccccc1NC(=O)Nc1ccc2c(c1)OCO2	15.4% (inactive)
CCOc1ccc2nc(NCCO)[nH]c2c1	9.75% (inactive)
COc1ccc(C(=O)Nc2ccc(N3CCOCC3)cc2)cc1OC	9.3% (inactive)

From PubChem BioAssay AID2656 (Broad Institute, 2010)
